Measured values collected from several papers.
Target: Phosphatidylinositol 4-kinase beta (PI4KB, Homo sapiens, UniProt Q9UBF8)

| SMILES | assay | conditions | remaining binding |
| --- | --- | --- | --- |
| CN(CCCC(F)(F)F)c1nccc(-c2cnn3ncccc23)n1 | binding | 1 µM | 100% |
| CNCc1ccccc1-c1csc([C@@H](C)Nc2nc(C)nc3cc(OC)c(OC)cc23)c1 | cell-free assay, competition with immobilised ligand | 1 µM | 82% |
| Cc1cnc(Nc2ccc(C(=O)N3CCC(N4CCCC4)CC3)cc2)nc1-c1cc2ccccc2s1 | binding, competition with immobilised ligand | 1 µM | 77% |
| CNC(=O)[C@@H]1CC[C@@H](n2c(-c3ccc4cnccc4c3)nc3ccc(C(=O)NCc4cccc(C(N)=O)c4)cc32)C1 | binding, competition with immobilised ligand | 1 µM | 96% |
| CC(=O)C1=C(C)N(c2cccc(C(F)(F)F)c2)C(=O)N[C@@H]1c1ccc(C#N)nc1 | cell-free assay, competition with immobilised ligand | 1 µM | 100% |
| COc1cnc(Nc2cccc(S(N)(=O)=O)c2)nc1N1CCN(c2ccccc2)CC1 | binding, competition with immobilised ligand | 1 µM | 53% |
| CNC(=O)Nc1ccc2c(c1)[C@@]1(CC2)OC(=O)N(CC(=O)N(Cc2ccc(F)cc2)[C@@H](C)C(F)(F)F)C1=O | cell-free assay, competition with immobilised ligand | 1 µM | 71% |
| Nc1ncc2c(n1)-c1c([nH]c3ccc(C#CC4CC4)cc13)CCCC2 | binding, competition with immobilised ligand | 1 µM | 100% |
| F[C@@H]1CCN(c2nccc(-c3cnn4ncccc34)n2)C1 | binding | 1 µM | 89% |
| O=C(N1CCS(=O)(=O)CC1)N1C[C@H](c2ccc(OC(F)(F)F)cc2)C[C@H](c2nc(C3CC3)no2)C1 | cell-free assay, competition with immobilised ligand | 1 µM | 100% |
| CN(c1nccc(-c2cnn3ncccc23)n1)C1CC1 | binding | 1 µM | 100% |
| O=C(NCC1CCOCC1)c1n[nH]cc1NC(=O)c1c(F)cccc1F | binding, competition with immobilised ligand | 1 µM | 92% |
| c1cnn2ncc(-c3ccnc(N4CCC45COC5)n3)c2c1 | binding | 1 µM | 12% |
| O=C(c1ccc(Nc2ncc(Cl)c(-c3cc4ccccc4s3)n2)cc1)N1CCC(N2CCCC2)CC1 | binding, competition with immobilised ligand | 1 µM | 76% |
| C[C@@H]1CCN(c2nccc(-c3cnn4ncccc34)n2)C1 | binding | 1 µM | 20% |
| COCCOc1nc(-c2ccc(Cl)nc2)nc2c1CN(C(=O)c1ncn3ccccc13)CC2 | cell-free assay, competition with immobilised ligand | 0.1 µM | 100% |
| C[C@@H](c1ccc(-n2cnc3c(N)ncnc32)cc1)N1CCc2nn(C)c(Cc3ccccc3)c2C1=O | binding, competition with immobilised ligand | 0.1 µM | 42% |
| CCOC(=O)c1cc2cc(-c3cc(C(=O)NCc4ccc(C(=O)O)cc4)nn3C)ccc2[nH]1 | cell-free assay, competition with immobilised ligand | 0.1 µM | 79% |
| N[C@@H]1CCN(c2nccc(-c3cnn4ncccc34)n2)C1 | binding | 1 µM | 80% |
| O=C(NCCCN1CCOCC1)c1ccc(Nc2nccc(-c3cc4ccccc4s3)n2)cc1 | binding, competition with immobilised ligand | 1 µM | 45% |
| CC(C)CC(=O)N1CCc2nc(-c3ccc(Br)cc3)nc(N(C)Cc3ccccc3)c2C1 | cell-free assay, competition with immobilised ligand | 0.1 µM | 100% |
| CN(C)c1nccc(-c2cnc3ncccn23)n1 | binding | 1 µM | 79% |
